Laboratory results taken from article PMC9053608 (RSC Advances, 2020).
Marks after values point to notes of the source that are not given here. Ends that are not written are not given here.

How the values were obtained:
E. coli ATCC 25922 = test: Antibacterial activity, microdilution assay; type: cell-based; details: microdilution (CLSI), 96-well, 24 h at 37 °C, absorbance 620 nm, n = 2
Outline: (§1)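 MIC by CLSI broth microdilution. Peptide solutions at 200, 100, 50, 25, 12.5 and 6.2 μg mL−1 were mixed 9:1 with bacterial inoculum (5 × 10^6 CFU mL−1). Plates were incubated 24 h at 37 °C and read at A620. […] Duplicate runs (n = 2).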

S. aureus ATCC 25923 = test: Antibacterial activity, microdilution assay; type: cell-based; details: microdilution (CLSI), 96-well, 24 h at 37 °C, absorbance 620 nm, n = 2
Outline: as §1

[1] = test system: breast cancer cell line MDA-MB-468; test: MTT cytotoxicity assay; type: cell-based, human; details: 37 °C, 5% FBS, mean ± SD (n = 3); for Cellular Viability (%), MDA-MB-468 cells, 2 h: peptide 200 μg mL−1, 2 h; for Cellular Viability (%), MDA-MB-468 cells, 24 h: peptide 200 μg mL−1, 24 h; for Cellular Viability (%), MDA-MB-468 cells, 48 h: peptide 200 μg mL−1, 48 h
Outline: (§2)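 Cells (1 × 10^4 per well) adhered for 14 h at 37 °C in humidified 5% CO2. Medium was then replaced with equal volumes of supplemented RPMI (10%) and peptide solution (200–6.25 μg mL−1), giving 5% final FBS. After 2, 24 or 48 h, MTT (5 mg mL−1 stock) was added for 4 h at 37 °C. Formazan was dissolved in DMSO and read at A570; mean ± S.D., n = 3.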

[2] = test system: young human fibroblast primary cell culture; test: MTT cytotoxicity assay; type: cell-based; details: 37 °C, 5% FBS, mean ± SD (n = 3); for Cellular Viability (%), Fibroblast cells, 2 h: peptide 200 μg mL−1, 2 h; for Cellular Viability (%), Fibroblast cells, 24 h: peptide 200 μg mL−1, 24 h; for Cellular Viability (%), Fibroblast cells, 48 h: peptide 200 μg mL−1, 48 h
Outline: as §2

MDA-MB-468 cells = test: Morphologic changes by phase-contrast microscopy; type: cell-based, human; details: phase-contrast microscopy 20×, peptide at 134,61 μM, 24 h
Outline: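 MDA-MB-468 cells (ATCC HTB-132), 1 × 10^4 per well, were allowed to adhere for 14 h at 37 °C in 5% CO2. Medium was then replaced with supplemented RPMI plus test compound, giving 5% FBS final. Plates were incubated at 37 °C in 5% CO2, and cells were photographed before MTT addition. Untreated cells were recorded alongside.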

Substance | MIC, E. coli ATCC 25922 (E. coli ATCC 25922) [µM] | MIC, S. aureus ATCC 25923 (S. aureus ATCC 25923) [µM] | Cellular Viability (%), MDA-MB-468 cells, 2 h [1] [%] | Cellular Viability (%), MDA-MB-468 cells, 24 h [1] [%] | Cellular Viability (%), MDA-MB-468 cells, 48 h [1] [%] | Cellular Viability (%), Fibroblast cells, 2 h [2] | Cellular Viability (%), Fibroblast cells, 24 h [2] | Cellular Viability (%), Fibroblast cells, 48 h [2] | morphological changes in MDA-MB-468 cells (MDA-MB-468 cells)
RAQWRWQWR-NH2 [Peptide A2] | 146 | 146 | 62 ± 4 | 63 ± 4 | 58 ± 6 | 100 ± 2 ^a % | 94 ± 2 ^a % | 87 ± 2 ^a % | significant morphological changes associated with the cytotoxic effect were not observed
RWQWAWQWR-NH2 [Peptide A5] | – | 143 | 71 ± 8 | 62 ± 7 | 64 ± 4 | 99 ± 1 ^a % | 81 ± 1 ^b % | 82 ± 1 ^a % | morphological changes were observed, acquiring rounded forms
RWQWRAQWR-NH2 [Peptide A6] | 37 | – | 55 ± 6 | 49 ± 5 | 52 ± 5 | 100 ± 2 ^a % | 88 ± 2 ^a % | 79 ± 4 ^a % | significant morphological changes associated with the cytotoxic effect were not observed
RWQWRWAWR-NH2 [Peptide A7] | 18 | 140 | 59 ± 6 | 57 ± 3 | 56 ± 1 | 96 ± 5 ^a % | 100 ± 1 ^a % | 79 ± 5 ^a % | morphological changes were observed, acquiring rounded forms
RWQWRWQAR-NH2 [Peptide A8] | 37 | 146 | 69 ± 5 | 62 ± 5 | 61 ± 6 | 100 ± 1 ^a % | 94 ± 1 ^a % | 85 ± 4 ^a % | significant morphological changes associated with the cytotoxic effect were not observed
RWQWRWQWA-NH2 [Peptide A9] | 143 | 143 | 64 ± 7 | 55 ± 6 | 65 ± 7 | 100 ± 4 ^a % | 98 ± 3 ^a % | 100 ± 3 ^a % | –
